Assays:
[1] = target: Alpha-1B adrenergic receptor (Cavia porcellus); experiment: Antagonist activity at adrenergic Alpha-1B receptor in guinea pig spleen; conditions: read-out: pA2 (converted)
[2] = target: T1, Alpha-1A adrenergic receptor (Rattus norvegicus, UniProt P43140); experiment: Antagonist activity at adrenergic alpha1A receptor in rat tail artery; type: functional, tissue-based; conditions: read-out: pA2 (converted)
T1 sequence (P43140 whole entry): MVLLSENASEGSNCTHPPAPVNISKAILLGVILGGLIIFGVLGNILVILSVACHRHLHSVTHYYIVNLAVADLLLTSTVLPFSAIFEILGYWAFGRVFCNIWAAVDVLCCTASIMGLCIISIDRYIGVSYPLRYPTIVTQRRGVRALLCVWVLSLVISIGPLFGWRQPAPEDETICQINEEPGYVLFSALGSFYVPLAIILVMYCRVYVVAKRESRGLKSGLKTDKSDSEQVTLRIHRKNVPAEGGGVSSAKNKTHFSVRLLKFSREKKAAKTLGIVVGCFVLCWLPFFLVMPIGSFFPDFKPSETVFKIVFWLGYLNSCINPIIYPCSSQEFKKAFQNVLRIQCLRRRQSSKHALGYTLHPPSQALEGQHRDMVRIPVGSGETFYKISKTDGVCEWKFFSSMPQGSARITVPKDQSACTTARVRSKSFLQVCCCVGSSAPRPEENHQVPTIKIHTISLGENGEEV
Summary of the method: (§1)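 Isolated tissues: guinea pig spleen (α1B), rat aorta (α1D), rat tail artery (α1A). Two cumulative noradrenaline concentration-response curves per tissue, 60 min apart, without then with antagonist. Apparent pA2 = −log[B] + log(r − 1), where r is the ratio of agonist EC50 with and without antagonist. EC50 taken at the curve midpoint. Means ± SEM, 4–8 separate experiments.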

[3] = target: Alpha-1 adrenergic receptor (Rattus norvegicus); experiment: Binding affinity to adrenergic alpha1 receptor in rat brain
[4] = target: T2, Alpha-1D adrenergic receptor (Rattus norvegicus, UniProt P23944); experiment: Antagonist activity at adrenergic Alpha-1D receptor in rat aorta; type: functional, tissue-based; conditions: read-out: pA2 (converted)
T2 sequence (P23944 whole entry): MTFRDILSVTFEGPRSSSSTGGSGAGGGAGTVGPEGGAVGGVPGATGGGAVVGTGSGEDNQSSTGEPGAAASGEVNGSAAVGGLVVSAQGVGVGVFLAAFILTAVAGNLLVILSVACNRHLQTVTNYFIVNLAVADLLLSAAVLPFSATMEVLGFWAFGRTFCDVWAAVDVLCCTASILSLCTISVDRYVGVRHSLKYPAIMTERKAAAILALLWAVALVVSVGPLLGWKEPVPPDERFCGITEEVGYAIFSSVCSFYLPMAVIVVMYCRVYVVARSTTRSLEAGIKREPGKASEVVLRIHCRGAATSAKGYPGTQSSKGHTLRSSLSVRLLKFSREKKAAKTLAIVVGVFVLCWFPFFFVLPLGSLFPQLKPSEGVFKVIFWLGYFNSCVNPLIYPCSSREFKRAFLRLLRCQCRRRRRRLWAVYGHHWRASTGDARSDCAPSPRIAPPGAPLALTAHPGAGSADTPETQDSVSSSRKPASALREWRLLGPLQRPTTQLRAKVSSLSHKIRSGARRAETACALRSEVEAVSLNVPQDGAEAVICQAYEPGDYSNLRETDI
Summary of the method: as §1

Kb [1] [nM]	Kb [2] [nM]	Ki [3] [nM]	Kb [4] [nM]	SMILES
			1350	CCOC(=O)CN1C(=O)N(CC(O)CN2CCN(c3ccccc3OC)CC2)C(c2ccccc2)(c2ccccc2)C1=O (centres undefined)
1260	224	200	295	COC(=O)CN1C(=O)N(CC(O)CN2CCN(c3ccccc3OC)CC2)C(c2ccccc2)(c2ccccc2)C1=O (centres undefined)
			112	COc1ccccc1N1CCN(CC(O)CN2C(=O)NC(=O)C2(c2ccccc2)c2ccccc2)CC1 (centres undefined)
			141	COc1ccccc1N1CCN(CC(O)CN2C(=O)N(C)C(=O)C2(c2ccccc2)c2ccccc2)CC1 (centres undefined)
			4370	COC(=O)CN1C(=O)N(CC(O)CN2CCN(c3ccccc3)CC2)C(c2ccccc2)(c2ccccc2)C1=O (centres undefined)

The next lines start with the compound.

SMILES	Kb [1] [nM]	Kb [2] [nM]	Ki [3] [nM]	Kb [4] [nM]
CN1C(=O)N(CC(O)CN2CCN(c3ccccc3F)CC2)C(c2ccccc2)(c2ccccc2)C1=O (centres undefined)	1820	891	562	245
COC(=O)C(C)N1C(=O)N(CC(O)CN2CCN(c3ccccc3OC)CC2)C(c2ccccc2)(c2ccccc2)C1=O (centres undefined)	851	155	105	347
CCOC(=O)C(C)N1C(=O)N(CC(O)CN2CCN(c3ccccc3OC)CC2)C(c2ccccc2)(c2ccccc2)C1=O (centres undefined)				70.8
CCOc1ccccc1N1CCN(CC(O)CN2C(=O)N(C(C)C(=O)OC)C(=O)C2(c2ccccc2)c2ccccc2)CC1 (centres undefined)				269
CCOc1ccccc1N1CCN(CC(O)CN2C(=O)N(C)C(=O)C2(c2ccccc2)c2ccccc2)CC1 (centres undefined)				195

From ChEMBL document CHEMBL1255177, “Search for influence of spatial properties on affinity at α1-adrenoceptor subtypes for phenylpiperazine derivatives of phenytoin” (Bioorg Med Chem Lett, 2010)
